Read-outs that look alike come from different tables or passages of the source.
Assays:
[1] = system: canine osteosarcoma cell line OSCA40; test: Cell viability after 24h treatment, OSCA40 cell line; type: cell-based, dog; conditions: OSCA40, 24h
Summary of the method: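 OSCA40 canine osteosarcoma cells were kept in α-MEM with 10% FCS, 10 mM L-glutamine and penicillin/streptomycin at 37°C, 5% CO2, for at most four passages, and tested Mycoplasma-negative. As a control line they were given a BH3 mimetic at 2 nM–10 μM, with 0.001% DMSO as the negative control, for 24 h.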

[2] = system: primary canine T cell cancers (T cell lymphoma, TZL, T-CLL) neoplastic T lymphocytes; test: In vitro BH3 mimetics sensitivity cell kill assay, primary canine T cell cancers; type: cell-based; conditions: dog 26, multicentric large T cell lymphoma, neoplastic CD3+ nodal T cells, 24 h
[3] = system: MDCK immortalized canine kidney cells; test: Cell viability after 24h treatment, MDCK cell line; type: cell-based, dog
Summary of the method: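 MDCK canine kidney cells were kept in DMEM with 10% FCS and penicillin/streptomycin at 37°C, 5% CO2, for at most four passages, and tested Mycoplasma-negative. As a control line they were given a BH3 mimetic at 2 nM–10 μM, with 0.001% DMSO as the negative control, for 24 h.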

[4] = people, 400 mg daily dosing; cited from earlier work
[5] = dogs, 20 mg/kg once a day; cited from earlier work
human DLBCL (hDLBCL) = conditions: single‐agent treatment; cited from earlier work
[6] = system: human B‐cell acute lymphoblastic leukemia cell line RS4;11; test: Cell viability after 24h treatment, RS4; type: cell-based; conditions: RS4;11 positive control
Summary of the method: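 RS4;11 human B-ALL cells had their identity genetically confirmed and were grown in RPMI with 10% FCS and penicillin/streptomycin at 37°C, 5% CO2, for at most four passages. They were run as a control with each experiment at 1 × 10^5 cells/well in single replicates, given a BH3 mimetic at 2 nM–10 μM or 0.001% DMSO for 24 h at 37°C.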

Beagles = conditions: 2 to 20 mg/kg PO daily for up to 9 months; cited from earlier work

Compound | sensitivity in vitro [1] | EC50 [2] | sensitivity in vitro [3] | area under the curve (AUC) [4] | area under the curve (AUC) [5] | overall response rate (human DLBCL (hDLBCL)) | sensitivity in vitro [6] | Other clinical toxicities (Beagles) | average reduction in circulating lymphocytes (Beagles) | hematological finding (Beagles)
CC1(C)CCC(c2ccc(Cl)cc2)=C(CN2CCN(c3ccc(C(=O)NS(=O)(=O)c4ccc(N[C@H](CCN5CCOCC5)CSc5ccccc5)c(S(=O)(=O)C(F)(F)F)c4)cc3)CC2)C1 [NAV, navitoclax] | resistance | 20.8 nM | resistance | – | – | – | – | – | – | –
CC1(C)CCC(CN2CCN(c3ccc(C(=O)NS(=O)(=O)c4ccc(NCC5CCOCC5)c([N+](=O)[O-])c4)c(Oc4cnc5[nH]ccc5c4)c3)CC2)=C(c2ccc(Cl)cc2)C1 [VEN, venetoclax] | resistance | 7.9 nM | resistance | 31800 ng·h/mL | 73600 ng·h/mL | 18% | sensitive | grade 2 weight loss associated with hyporexia, and leukotricia | 81% | mild anemia

Source: PMC9889650 (Journal of Veterinary Internal Medicine, 2022)
